Results reported in ChEMBL document CHEMBL1221285, “Inhibition of interleukin-1beta converting enzyme (ICE or caspase 1) by aspartyl acyloxyalkyl ketones and aspartyl amidooxyalkyl ketones” (Bioorg Med Chem Lett, 2010).

biological target: T1, Caspase-1 (Homo sapiens) (UniProt P29466); test: Inhibition of ICE in human PBMC
T1 sequence (whole entry): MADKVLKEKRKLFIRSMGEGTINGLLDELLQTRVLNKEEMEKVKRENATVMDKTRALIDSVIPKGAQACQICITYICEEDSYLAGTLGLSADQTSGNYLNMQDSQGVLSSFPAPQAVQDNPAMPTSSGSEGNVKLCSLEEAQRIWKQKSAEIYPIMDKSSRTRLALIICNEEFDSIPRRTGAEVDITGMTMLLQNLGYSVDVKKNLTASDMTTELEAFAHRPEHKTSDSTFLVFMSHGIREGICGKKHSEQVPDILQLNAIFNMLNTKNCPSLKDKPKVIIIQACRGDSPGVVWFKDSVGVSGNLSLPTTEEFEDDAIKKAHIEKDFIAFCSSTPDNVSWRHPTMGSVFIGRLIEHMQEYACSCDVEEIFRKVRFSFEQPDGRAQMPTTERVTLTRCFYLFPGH
Method in brief: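 Human PBMC isolated from heparinized blood over Ficoll, washed three times in PBS, then held in RPMI 1640 with glutamine, penicillin, streptomycin and 2% human AB serum at 10^6 cells per well. Cells were stimulated overnight with LPS 10 ng/mL with or without inhibitor. Mature IL-1b in the medium was measured by ELISA. IC50 is the concentration reducing IL-1b by 50%.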

| Structure (SMILES) | IC50 [µM] |
| --- | --- |
| COC(=O)C[C@H]1CCC[C@H]2CC(=O)N(OCC(=O)[C@H](CC(=O)O)NC(=O)[C@H](C)NC(=O)[C@@H](NC(=O)OCc3ccccc3)C(C)C)[C@@H]12 | 4.8 |
| CC(=O)N[C@@H](Cc1ccc(O)cc1)C(=O)N[C@H](C(=O)N[C@@H](C)C(=O)N[C@@H](CC(=O)O)C(=O)CCCCCc1ccccc1)C(C)C | 0.9 |
| CC(C)[C@H](NC(=O)OCc1ccccc1)C(=O)N[C@@H](C)C(=O)N[C@@H](CC(=O)O)C(=O)CCCCCc1ccccc1 | 4.9 |
| CC(C)[C@H](NC(=O)OCc1ccccc1)C(=O)N[C@@H](C)C(=O)N[C@@H](CC(=O)O)C(=O)COC(=O)C(Cc1ccccc1)Cc1ccccc1 | 1.4 |
| CC(C)[C@H](NC(=O)OCc1ccccc1)C(=O)N[C@@H](C)C(=O)N[C@@H](CC(=O)O)C(=O)CON1C(=O)C[C@@H]2CCCC[C@@H]21 | 2.4 |
| CC(C)[C@H](NC(=O)OCc1ccccc1)C(=O)N[C@@H](C)C(=O)N[C@@H](CC(=O)O)C(=O)COC(=O)Cc1cccc2ccccc12 | 0.6 |
| CC(C)[C@H](NC(=O)OCc1ccccc1)C(=O)N[C@@H](C)C(=O)N[C@@H](CC(=O)O)C(=O)CON1C(=O)Cc2ccccc21 | 3 |
| CC(C)[C@H](NC(=O)OCc1ccccc1)C(=O)N[C@@H](C)C(=O)N[C@@H](CC(=O)O)C(=O)COC(=O)CC(c1ccccc1)c1ccccc1 | 4.3 |

biological target: T2, Caspase-1 (Homo sapiens, UniProt P29466); test: Inhibition of ICE
T2 sequence (P29466 whole entry): T1 sequence (whole entry)
Method in brief: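 Recombinant ICE; inhibition followed by fluorescence. Ki reported as the geometric mean of two or more experiments.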

| Structure (SMILES) | Ki [µM] | IC50 [µM] |
| --- | --- | --- |
| O=C(O)C[C@H](NC(=O)OCc1ccccc1)C(=O)COC(=O)Cc1csc2ccccc12 | 1.2 |  |
| O=C(O)C[C@H](NC(=O)OCc1ccccc1)C(=O)CON1C(=O)Cc2ccccc21 | 6.77 |  |
| Cc1ccc2ccccc2c1CC(=O)OCC(=O)[C@H](CC(=O)O)NC(=O)OCc1ccccc1 | 4.4 |  |
| O=C(O)C[C@H](NC(=O)OCc1ccccc1)C(=O)COC(=O)Cc1c[nH]c2ccccc12 | 0.6 |  |
| O=C(O)C[C@H](NC(=O)OCc1ccccc1)C(=O)COC(=O)CC(c1ccccc1)c1ccccn1 (stereo partly specified) | 1.1 |  |
| O=C(O)C[C@H](NC(=O)OCc1ccccc1)C(=O)COC(=O)COc1ccccc1 | 1.7 |  |
| O=C(O)C[C@H](NC(=O)OCc1ccccc1)C(=O)COC(=O)Cc1cccc2ccccc12 | 0.5 |  |
| COC(=O)C[C@H]1CCC[C@H]2CC(=O)N(OCC(=O)[C@H](CC(=O)O)NC(=O)[C@H](C)NC(=O)[C@@H](NC(=O)OCc3ccccc3)C(C)C)[C@@H]12 | 0.007 | 0.026 |
| CC(=O)N[C@@H](Cc1ccc(O)cc1)C(=O)N[C@H](C(=O)N[C@@H](C)C(=O)N[C@@H](CC(=O)O)C(=O)CCCCCc1ccccc1)C(C)C |  | 0.078 |
| CC(C)[C@H](NC(=O)OCc1ccccc1)C(=O)N[C@@H](C)C(=O)N[C@@H](CC(=O)O)C(=O)CCCCCc1ccccc1 | 0.134 | 0.976 |
| CC(C)[C@H](NC(=O)OCc1ccccc1)C(=O)N[C@@H](C)C(=O)N[C@@H](CC(=O)O)C(=O)COC(=O)C(Cc1ccccc1)Cc1ccccc1 | 0.002 | 0.003 |
| CC(C)[C@H](NC(=O)OCc1ccccc1)C(=O)N[C@@H](C)C(=O)N[C@@H](CC(=O)O)C(=O)CON1C(=O)C[C@@H]2CCCC[C@@H]21 | 0.001 | 0.003 |
| Cc1cccc2c(CC(=O)OCC(=O)[C@H](CC(=O)O)NC(=O)OCc3ccccc3)cccc12 | 2 |  |
| O=C(O)C[C@H](NC(=O)OCc1ccccc1)C(=O)COC(=O)COc1cccc2ccccc12 | 1 |  |
| O=C(O)C[C@H](NC(=O)OCc1ccccc1)C(=O)COC(=O)CCc1ccc2ccccc2c1 | 6 |  |
| O=C(O)C[C@H](NC(=O)OCc1ccccc1)C(=O)CONC(=O)CCc1cccc2ccccc12 | 298 |  |
| Cc1cccc2cccc(CC(=O)OCC(=O)[C@H](CC(=O)O)NC(=O)OCc3ccccc3)c12 | 8.5 |  |
| O=C(O)C[C@H](NC(=O)OCc1ccccc1)C(=O)CONC(=O)Cc1cccc2ccccc12 | 84 |  |
| CC(C)[C@H](NC(=O)OCc1ccccc1)C(=O)N[C@@H](C)C(=O)N[C@@H](CC(=O)O)C(=O)COC(=O)Cc1cccc2ccccc12 | 0.003 | 0.002 |
| O=C(O)C[C@H](NC(=O)OCc1ccccc1)C(=O)COC(=O)Cc1ccccc1 | 8.3 |  |
| O=C(O)C[C@H](NC(=O)OCc1ccccc1)C(=O)CON1C(=O)C[C@@H]2CCCC[C@@H]21 | 9.2 |  |

| Structure (SMILES) | Ki [µM] | IC50 [µM] |
| --- | --- | --- |
| Cc1ccc(CC(=O)OCC(=O)[C@H](CC(=O)O)NC(=O)OCc2ccccc2)c2ccccc12 | 1.3 |  |
| COC(=O)C[C@H]1CCC[C@H]2CC(=O)N(OCC(=O)[C@H](CC(=O)O)NC(=O)OCc3ccccc3)[C@@H]12 | 15 |  |
| CC(C)[C@H](NC(=O)OCc1ccccc1)C(=O)N[C@@H](C)C(=O)N[C@@H](CC(=O)O)C(=O)CON1C(=O)Cc2ccccc21 | 0.002 | 0.003 |
| O=C(O)C[C@H](NC(=O)OCc1ccccc1)C(=O)CON1Cc2ccccc2C1=O | 14 |  |
| O=C(O)C[C@H](NC(=O)OCc1ccccc1)C(=O)COC(=O)CNc1ccccc1 | 5.6 |  |
| CC(C)[C@H](NC(=O)OCc1ccccc1)C(=O)N[C@@H](C)C(=O)N[C@@H](CC(=O)O)C(=O)COC(=O)CC(c1ccccc1)c1ccccc1 | 0.001 | 0.005 |
| CC(C(=O)OCC(=O)[C@H](CC(=O)O)NC(=O)OCc1ccccc1)c1cccc2ccccc12 (stereo partly specified) | 1 |  |
| O=C(O)C[C@H](NC(=O)OCc1ccccc1)C(=O)COC(=O)CSc1ccccc1 | 1.1 |  |
| O=C(O)C[C@H](NC(=O)OCc1ccccc1)C(=O)COC(=O)CCc1ccccc1 | 4.5 |  |
| O=C(O)C[C@H](NC(=O)OCc1ccccc1)C(=O)CON1C(=O)C[C@@H]2CCCC[C@H]21 | 17.5 |  |
| O=C(O)C[C@H](NC(=O)OCc1ccccc1)C(=O)CONC(=O)CCc1ccccc1 | 27.5 |  |
| O=C(O)C[C@H](NC(=O)OCc1ccccc1)C(=O)COC(=O)CCCc1ccccc1 | 16 |  |
| O=C(O)C[C@H](NC(=O)OCc1ccccc1)C(=O)CONC(=O)c1ccccc1 | 21 |  |
| O=C(O)C[C@H](NC(=O)OCc1ccccc1)C(=O)COC(=O)CC(c1ccccc1)c1ccccc1 | 0.8 |  |
| O=C(O)C[C@H](NC(=O)OCc1ccccc1)C(=O)COCCCCCc1ccccc1 | 119 |  |
| O=C(O)C[C@H](NC(=O)OCc1ccccc1)C(=O)COC(=O)Cc1coc2ccccc12 | 0.8 |  |
| O=C(O)C[C@H](NC(=O)OCc1ccccc1)C(=O)CONC(=O)Cc1ccccc1 | 66.5 |  |
| O=C(O)C[C@H](NC(=O)OCc1ccccc1)C(=O)COC(=O)Cc1ccc2ccccc2c1 | 1.3 |  |
| O=C(O)C[C@H](NC(=O)OCc1ccccc1)C(=O)CON1C(=O)C2C3C=CC(O3)C2C1=O (stereo partly specified) | 1.5 |  |
| O=C(O)C[C@H](NC(=O)OCc1ccccc1)C(=O)COC(=O)Cc1cccc2scnc12 | 2.6 |  |
